Results from ChEMBL document CHEMBL1152567, “Synthesis and analgesic profile of conformationally constrained N-acylhydrazone analogues: discovery of novel N-arylideneamino quinazolin-4(3H)-one compounds derived from natural safrole” (2009).
The source made the active and inactive calls.

Tests used:
[1] = species on record: Oryctolagus cuniculus; assay: Inhibition of arachidonic acid-induced rabbit platelet aggregation by turbidimetric method; type: functional
Outline: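 Rabbits (2.5–3.0 kg) bled from the central ear artery into 3.8% trisodium citrate (9:1). PRP was spun at 1800 rpm and PPP at 3600 rpm, 10 min each at room temperature. PRP was stirred at 900 rpm at 37 °C, with compound or 0.5% DMSO vehicle added 5 min before arachidonic acid (200 µM in methods; 100 µM elsewhere). Read-out was percent of AA aggregation.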

[2] = system: Mus musculus; assay: Antinociceptive activity in Albino mouse assessed as inhibition of acetic acid-induced abdominal constriction at 100 umol/kg, po treated 1 hr before acetic acid challenge relative to control; type: functional; conditions: Abdomen
Outline: (§1)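 Albino mice of both sexes (18–23 g), dosed orally as a suspension in 5% arabic gum in saline. Acetic acid given ip 1 h later. Constrictions counted for 20 min, starting 10 min after injection. Expressed as % inhibition versus vehicle controls. Dose–response over 0.3–100 µmol/kg. Mean ± SEM of n animals; one-way ANOVA, Dunnett, P<0.01.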

[3] = system: Rattus norvegicus; assay: Antiinflammatory activity in Albino rat assessed as inhibition of carrageenan-induced paw edema at 100 umol/kg, ip; parameters: scale not given: the % may be the effect or the level left
[4] = system: Rattus norvegicus; assay: Antiinflammatory activity in Albino rat assessed as inhibition of carrageenan-induced paw edema at 10 umol/kg, ip; type: functional
Outline: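 Albino rats of both sexes (150–200 g), dosed as a suspension in 1% tween 80 in saline. 1 h later, 1% carrageenan (0.1 mg/paw) into one hind paw subplantar, saline into the other. Paw volumes by plethysmometer at 3 h; edema is the difference between the paws. Expressed as % inhibition versus vehicle controls.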

[5] = system: Rattus norvegicus; assay: Analgesic activity in carrageenan-induced Wistar rat hyperalgesia model assessed as reduction in latency time at 100 umol/kg, ip treated 60 mins before carrageen challenge; type: functional; parameters: scale not given: the % may be the effect or the level left
Outline: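 Wistar rats, dosed ip in 1% tween 80 in saline. Carrageenan 1 mg/paw intraplantar in left paw, saline in right, 100 µL each. Left-paw withdrawal latency on 51 ± 0.1 °C plate at 0, 30, 60, 120, 180, 240 min; cut-off 20 s. Hyperalgesia taken as latency at time 0 minus later latency. Mean ± SEM, n=8–10; one-way ANOVA, Dunnett.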

[6] = system: Mus musculus; assay: Antinociceptive activity in Albino swiss mouse assessed as inhibition of formalin induced pain at 100 umol/kg, ip treated 1 hr before formalin challenge; type: functional, organism-based
Outline: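 Albino Swiss mice of both sexes (18–25 g), fasted 8 h, dosed ip in 5% arabic gum. 60 min later, 20 µL of 2.5% formalin subplantar in one hind paw. Time spent licking or biting the paw scored at 0–5 min (neurogenic phase) and 15–30 min (inflammatory phase). Mean ± SEM, n=6–12; two-way ANOVA, Bonferroni.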

[7] = system: Mus musculus; assay: Analgesic activity in Swiss mouse assessed as response to thermal stimulation at 100 umol/kg, ip by Hot-plate test; type: functional, organism-based
Outline: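 Swiss mice of both sexes, fasted 8 h, water ad libitum; dosed ip in 1% tween in saline. Placed on plate at 55 ± 0.1 °C; paw licking or withdrawal timed. Two control readings 30 min apart set baseline latency; cut-off three times control mean. Latency recorded every 30 min after dosing for 150 min. Mean ± SEM, n=7.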

[8] = system: Mus musculus; assay: Antinociceptive activity in po treated Albino mouse assessed as inhibition of acetic acid-induced abdominal constriction treated 1 hr before acetic acid challenge; type: functional; conditions: Abdomen; outline: as §1

Compound	inhibition [1]	inhibition in vivo at 100 µmol/kg [2]	further results
Cc1nc2cc3c(cc2c(=O)n1/N=C/c1cccs1)OCO3	inactive	10.7%	–
Cc1nc2cc3c(cc2c(=O)n1/N=C/c1ccsc1)OCO3	inactive	34.7%	–
Cc1nc2cc3c(cc2c(=O)n1/N=C/c1cccnc1)OCO3	inactive	35.2%	–
COc1ccc2c(c1)c(CC(=O)O)c(C)n2C(=O)c1ccc(Cl)cc1 [INDOMETHACIN]	–	–	Activity [3]: 61%
Cc1nc2cc3c(cc2c(=O)n1/N=C/c1ccncc1)OCO3	inactive	38.5%	–
Cc1nc2cc3c(cc2c(=O)n1/N=C/c1ccccc1)OCO3	inactive	17.6%	–
Cc1nc2cc3c(cc2c(=O)n1/N=C/c1ccc(N(C)C)cc1)OCO3	inactive	43%	inhibition [4]: inactive; Activity [5]: 50%; inhibition [6]: Active; Activity [7]: inactive; ED50 [8]: 5.4 µmol/kg
Cc1nc2cc3c(cc2c(=O)n1/N=C/c1ccccn1)OCO3	inactive	18.5%	–
Cc1nc2cc3c(cc2c(=O)n1/N=C/c1ccco1)OCO3	inactive	16.9%	–
Cc1c(N(C)CS(=O)(=O)[O-])c(=O)n(-c2ccccc2)n1C.[Na+] [DIPYRONE SODIUM]	–	36%	ED50 [8]: 144 µmol/kg
Cc1nc2cc3c(cc2c(=O)n1/N=C/c1ccc(C(C)C)cc1)OCO3	inactive	32.9%	–
C/C(=N\n1c(C)nc2cc3c(cc2c1=O)OCO3)c1cccs1	inactive	45.3%	inhibition [4]: inactive; Activity [5]: 50%; inhibition [6]: Active; Activity [7]: inactive; ED50 ([8]; read-out: ED50): 3.5 mg/kg
